# Hits are enriched below; roughly 5.4% of the tested compounds scored in any of these assays.
# HIV Rev-RRE inh: HIV Rev-RRE protein-RNA interaction inhibition; hit rate 0.79% among 97,000; P05866; inhibition, % at 8 µM; AID 704; Rev peptide-RRE RNA binding, FRET;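 active = inhibition above the screen-wide mean plus 3 SD, cut at about 35% in these data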;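 also: 0% = median DMSO wells and 100% = median Neomycin B control wells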
#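 Assay system: Rev peptide and RRE RNA, both fluorescently labelled; times: 5 min preincubation and 15 min binding, 25 °C; detection: FRET, ex 480 nm, em 540 and 671 nm; read-out basis: % inhibition from 671/540 nm acceptor-to-donor ratio, scaled between controls; benchmarks: DMSO low control, neomycin B high control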
# Cav32 inh: inhibitors of human Cav3.2 T-type calcium channel | O95180 | Cav3.2-expressing cells, Fluo-4 calcium fluorescence FDSS; hits give low values | B-score at 10 µM | hit rate 4% among 100,000;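 active = single-dose well whose peak fluorescence ratio is a statistical outlier from its plate by either plate-standardised score or position-corrected B-score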
# DAT uptake mod: modulates human dopamine transporter uptake under cocaine. LLC-PK1 hDAT cells, [14C]-dopamine uptake with cocaine IC80; actives deviate in either direction. B-score at 10 µM. hit rate 1.3% among 110,000. AID 449768;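 active = Z score or B-score, a plate-position-corrected score, falls beyond the plate's 99.7% confidence bounds, in either direction; inactive = both scores lie inside the 99.7% bounds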;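 also: scored against the spread of the other compound wells on the same plate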
# Target sequence (Q01959 whole entry, looked up): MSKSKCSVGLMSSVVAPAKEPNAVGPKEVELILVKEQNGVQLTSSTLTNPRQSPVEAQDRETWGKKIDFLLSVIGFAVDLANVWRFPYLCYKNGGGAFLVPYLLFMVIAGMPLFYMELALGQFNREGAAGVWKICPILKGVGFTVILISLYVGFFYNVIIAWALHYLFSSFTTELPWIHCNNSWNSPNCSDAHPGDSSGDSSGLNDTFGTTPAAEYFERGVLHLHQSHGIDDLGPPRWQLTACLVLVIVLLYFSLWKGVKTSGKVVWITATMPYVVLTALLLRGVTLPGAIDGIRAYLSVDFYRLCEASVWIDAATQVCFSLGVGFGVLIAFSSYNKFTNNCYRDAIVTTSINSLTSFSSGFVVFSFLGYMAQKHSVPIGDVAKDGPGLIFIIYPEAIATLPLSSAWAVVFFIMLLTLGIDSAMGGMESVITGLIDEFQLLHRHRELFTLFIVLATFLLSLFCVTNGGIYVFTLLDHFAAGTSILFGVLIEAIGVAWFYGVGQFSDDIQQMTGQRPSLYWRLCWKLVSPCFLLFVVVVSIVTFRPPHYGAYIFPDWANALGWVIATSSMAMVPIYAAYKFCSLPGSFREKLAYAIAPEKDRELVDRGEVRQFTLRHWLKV
# EphB4 antag: blocks human EphB4 binding to ephrin-B2 | P54760 | hit rate 0.15% among 97,000 | inhibition, % at 7 µM | EphB4 LBD / TNYL-RAW-Alexa532 peptide, fluorescence polarization;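 active = inhibition above the screen-wide mean inhibition plus 3 SD, cut at about 15% in these data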;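 also: 0% = DMSO wells and 100% = excess unlabeled TNYL-RAW peptide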
# Numbers without * were called inactive; . = no result shown; ! = not active in a repeat; [ ] = dose if it differs, or a comment.
SMILES,HIV Rev-RRE inh,Cav32 inh,DAT uptake mod,EphB4 antag
COC(=O)c1ccc(C(=O)OC)c(NC(=O)COC(=O)C2CCCCC2)c1,11,-0.55,0.83,2
CCCC1S/C(=N/N=C/c2ccc(OC)cc2)N(Cc2ccc(OC)cc2)C1=O (stereo unspecified),9,-3.7*,0.015,2
Cc1ccc(C(=O)C2C(c3ccc(-c4ccccc4[N+](=O)[O-])o3)NC(=O)NC2(O)C(F)(F)F)cc1 (stereo unspecified),13,-7.1*,2,2
CC(C)(C)NC(=O)Cn1c(-c2nonc2N)nc2ccccc21,11,1,-0.06,-9
CC1(C)c2ccccc2N2CC(=O)NC21/C=C/c1ccco1 (stereo unspecified),18,-0.094,1.4,4
CCOC(=O)c1c(N2C(=O)Nc3cc(Cl)c(Cl)cc3N2O)sc2c1CCCCC2,10,-3.9*,3.8*,1
CS(=O)(=O)N1c2ccccc2[C@]2(Br)C[C@H]3C(=O)N[C@@H](Cc4ccccc4)C(=O)N3[C@H]12,.,0.43,0.71,.
C=CCSC1=C(C#N)C(c2ccccc2)CC(=O)N1 (stereo unspecified),8,0.5,1.7,8
COc1ccc(N2CCN(C(c3cccs3)c3nnnn3C3CCCC3)CC2)cc1 (stereo unspecified),2,-3.1,-1.3,-5
O=C(c1cc(-c2cccs2)nc2ccccc12)N1CCN(S(=O)(=O)c2cccc(F)c2)CC1,2,-0.18,1.2,1
CCOC(=O)N1CCN(C(=O)CN(c2cccc(C(F)(F)F)c2)S(C)(=O)=O)CC1,2,0.46,-8.7*,-9
Brc1ccc(C2C3=C(Nc4ncnn42)c2ccccc2OC3c2ccncc2)cc1 (stereo unspecified),0,-4.9*,0.26,-7
N#Cc1c(NC(=O)CN2C(=O)c3ccccc3C2=O)oc(-c2ccccc2)c1-c1ccccc1,2,-4*,0.92,-5
COc1ccc(-c2cc(C(F)(F)F)nc(SCCC(=O)NCc3ccccc3)n2)cc1,7,-5.7*,-0.15,0
Cc1cc(/C=N\NC(=O)CC(=O)NC2CCCCC2)c(C)n1-c1ccc(Cl)cc1,-2,-5.7*,-0.73,-2
COC(=O)C1=C(C)N(C)C(C)=C(C(=O)OC)C1c1ccncc1,1,1.6,0.072,2
CCn1c(SCc2nc3sc(C(=O)O)c(C)c3c(=O)[nH]2)nc2ccccc21,60*,.,.,5
COc1ccc(Oc2ncnc3c2oc2ccc(Br)cc23)cc1,.,-0.17,-7.4*,.
Cc1ccccc1C(=O)c1cccn1CC(=O)NCCN1CCN(c2cccc(C)c2C)CC1,10,-2,1.7,-3
COc1ccc(-c2csc(Nc3ncccc3C)n2)cc1OC,-1,-0.091,1.6,-1
CCOC(=O)CSc1ccc(S(=O)(=O)N(C)C2CCCCC2)cc1[N+](=O)[O-],24,-3.2,0.67,-1
O=C(OCc1cccs1)c1ccccc1NS(=O)(=O)c1ccc2c(c1)OCCO2,2,-4.8*,0.92,9
Cc1cc(N2C(=O)C3CC=CCC3C2=O)no1 (stereo unspecified),2,0.17,-0.62,-2
CCOC(=O)C(NC(=O)c1cccnc1)(Nc1cccc(C)n1)C(F)(F)F (stereo unspecified),6,0.23,0.067,5
CC1=NOC(=O)/C1=C/c1ccc(-c2ccc(Cl)cc2)o1,10,0.14,-0.3,3
SMILES,HIV Rev-RRE inh,Cav32 inh,DAT uptake mod,EphB4 antag
COc1ccc2cc(C)c3nnc(SCC(=O)Nc4nc(-c5ccccc5)cs4)n3c2c1,3,-2.6,-0.76,0
Cc1ccc(Nc2nc(CSc3nnnn3-c3ccccc3)cs2)cc1,9,-4*,1.4,-5
C=CCNc1cc(C(F)(F)F)nc(-c2ccccn2)n1,7,-0.033,-0.98,5
CC(C(=O)NCc1ccc2c(c1)OCO2)N1c2cccc3cccc(c23)S1(=O)=O (stereo unspecified),10,-5.1*,1.2,10
COc1nn(CC(=O)N2N=C(C(F)F)CC2(O)C(F)F)cc1[N+](=O)[O-] (stereo unspecified),2,0.55,0.0094,-1
CCN(CC)C(=O)C1CCCN(C(=O)Nc2ccccc2)C1 (stereo unspecified),7,0.39,-0.077,0
CC(C)Oc1ccc(C(CC(=O)NCc2ccco2)c2ccccc2)cc1 (stereo unspecified),6,-3.9*,-0.085,-1
COc1ccc(O/C(=N\S(=O)(=O)c2ccccc2)c2ccccc2)cc1,4,-0.24,-0.53,-6
Cc1c(Cl)cccc1Nc1nc(N)nc(CN2CCc3ccccc3C2)n1,14,-4*,-0.84,-2
Cc1ccc(S(=O)(=O)Oc2ccc(/C=C(/NC(=O)c3ccccc3)C(=O)Nc3ccccc3)cc2)cc1,3,-5*,-0.5,-2
CCN(CC)c1cnn(C/C(=N\OC)c2ccc(Cl)cc2)c(=O)c1Br,4,-5.1*,-0.057,-6
O=C(CC(c1ccccc1)c1ccccc1)Nc1ccc2c(c1)OCCO2,9,-3.6*,-0.1,-6
Cc1cc(C)n(CC(=O)c2ccc(Br)cc2)c(=O)c1C#N,-2,0.49,-0.19,0
COc1ccc(C(=O)C/C(=C\C(=O)c2ccc(C)cc2)c2ccccc2)cc1,17,-4.2*,0.023,-6
CCn1c(CNC(=O)c2ccco2)nnc1SCC(=O)Nc1ccc(Br)cc1F,7,-0.24,0.34,5
CCCC(=O)Nc1sc(C)c(C)c1C(=O)Nc1cccc(C)c1,13,-0.26,-1.3,2
COCCn1c(SCc2nc3sc(C(=O)OC)c(C)c3c(=O)[nH]2)nc2ccccc21,21,0.16,0.13,-9
N#C/C(=C\c1ccc(N2CCCC2)c([N+](=O)[O-])c1)c1nc2ccccc2[nH]1,37*,-1.2,0.45,-7
COc1ccc(CNC(=O)c2csc(Cc3ccccc3)n2)cc1,1,.,-0.16,-3
COc1ccccc1CCNCc1ccc(OC)c(OCc2ccccc2)c1,10,-4.8*,-0.019,4
CCc1cccc(NC(=O)Cn2cccc2)c1,-3,0.13,-0.023,0
COc1ccc(-n2c(Cc3cccn3C)nnc2SCC(=O)Nc2cccc(OC)c2)cc1,-2,-4.2*,3.2,-3
COCCCn1c(SCC(=O)n2c(C)c(C)c3ccccc32)nnc1-c1ccoc1C,3,-1.6,0.89,-4
CC(Sc1ccc(Cl)cc1)C(=O)NCc1ccc2c(c1)OCO2 (stereo unspecified),6,-5.8*,-0.57,3
CCC(=O)NC(=S)Nc1ccc(Cl)cn1,5,-0.14,2.2*,6
SMILES,HIV Rev-RRE inh,Cav32 inh,DAT uptake mod,EphB4 antag
CCCCn1c(SCC(=O)N2c3ccccc3Sc3ccccc32)nc2c1c(=O)n(C)c(=O)n2C,0,-4.8*,3.2*,7
COc1ccc2oc(=O)c(C(=O)Oc3ccc(NC(C)=O)cc3)cc2c1,8,0.019,-0.48,1
O=C(CC1C(=O)NC2CCCCC2N1C(=O)c1ccc(F)cc1)Nc1ccccc1 (stereo unspecified),2,-0.022,2.9*,1
CCOc1ccc(NC(=O)CSc2nnc(Cc3cccn3C)n2-c2ccc(F)cc2)cc1,.,-7.4*,1,.
COc1ccc(-n2c(N)c(C(=O)NCC3CCCO3)c3nc4ccccc4nc32)c(OC)c1 (stereo unspecified),9,-8*,0.015,1
O=C(Nc1ccc2c(c1)CCC2)C1CCN(c2c3c(nc4ncnn24)CCC3)CC1,3,2.8*,0.76,5
O=C(CSc1nnc(Cn2nnc3ccccc32)o1)N(Cc1ccc(Cl)cc1)c1ccccc1,8,-6*,-0.57,-3
